Data as given in ChEMBL document CHEMBL1133118 (J Med Chem, 2000).
Values belong to the compound of their own block, whether it stands above or below them.

Legend:
Adenosine receptor A3 [1] = target: T1, Adenosine receptor A3 (Homo sapiens, UniProt P0DMS8); assay: Displacement of [3H]MRE3008-F20 from human adenosine A3 receptor expressed in CHO cells; range 7.2-8.9; type: cell-based
T1 sequence (P0DMS8 whole entry): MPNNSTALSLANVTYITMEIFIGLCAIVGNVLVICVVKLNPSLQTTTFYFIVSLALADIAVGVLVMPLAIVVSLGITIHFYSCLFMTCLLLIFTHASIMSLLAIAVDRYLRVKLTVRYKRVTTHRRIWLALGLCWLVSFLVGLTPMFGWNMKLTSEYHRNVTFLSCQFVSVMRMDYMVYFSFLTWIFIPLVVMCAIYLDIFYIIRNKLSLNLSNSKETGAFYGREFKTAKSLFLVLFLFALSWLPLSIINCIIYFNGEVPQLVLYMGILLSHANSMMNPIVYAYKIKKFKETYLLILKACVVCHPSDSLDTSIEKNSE

[2] = target: Adenosine receptors; A1 & A3 (Homo sapiens) (UniProt P30542+P0DMS8); assay: Ratio of binding affinity of human A1 receptor to that of human A3 receptor; type: protein assay
Outline: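 Ki ratio from displacement in CHO membranes, 6–8 concentrations, n=3-6, filtration counting. A1: 1 nM [3H]DPCPX, 50 μg protein, 120 min at 25 °C, nonspecific with 10 μM CHA. A3: 1 nM [3H]MRE3008-F20, 50 μg protein, Tris/10 mM MgCl2 pH 7.4, 120 min at 4 °C, nonspecific with 1 μM MRE3008-F20.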

[3] = target: Adenosine receptors; A2b & A3 (Homo sapiens) (UniProt P29275+P0DMS8); assay: Ratio of binding affinity of human A2B receptor to that of human A3 receptor; type: protein assay
Outline: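 Ki ratio, n=3-6, 6–8 concentrations. A2B in HEK-293 membranes (20 μg): 40 nM [3H]DPCPX, 50 mM Tris HCl, 10 mM MgCl2, 1 mM EDTA, 0.1 mM benzamidine pH 7.4, 2 IU/mL adenosine deaminase, 60 min at 25 °C, nonspecific with 100 μM NECA. A3 in CHO membranes (50 μg): 1 nM [3H]MRE3008-F20, 120 min at 4 °C.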

[4] = target: T2, Adenosine receptor A3 (Homo sapiens) (UniProt P0DMS8); assay: Percentage of blockade by 1 uM of the inhibition by 100 nM IB-MECA-inhibited cAMP accumulation in CHO cells expressing human adenosine A3 receptor.; type: functional, cell-based
T2 sequence (whole entry): T1 sequence (P0DMS8 whole entry)
Outline: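 CHO cells stably expressing human A3 receptor; membranes in 50 mM Tris HCl, 10 mM MgCl2, 1 mM EDTA pH 7.4 with 5 μM GTP, 0.5 mM […] and 2.0 IU/mL adenosine deaminase. Preincubated 10 min at 37 °C, then IB-MECA (100 nM) and/or antagonist with 1 mM ATP and 10 μM forskolin for 10 min. Boiled 2 min. cAMP read by [3H]cAMP competition with adrenal binding protein.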

Adenosine receptor A2b [5] = target: T3, Adenosine receptor A2b (Homo sapiens, UniProt P29275); assay: Displacement of [3H]DPCPX from Adenosine A2b receptor expressed in HEK-293 cells; range 81-101
T3 sequence (P29275 whole entry): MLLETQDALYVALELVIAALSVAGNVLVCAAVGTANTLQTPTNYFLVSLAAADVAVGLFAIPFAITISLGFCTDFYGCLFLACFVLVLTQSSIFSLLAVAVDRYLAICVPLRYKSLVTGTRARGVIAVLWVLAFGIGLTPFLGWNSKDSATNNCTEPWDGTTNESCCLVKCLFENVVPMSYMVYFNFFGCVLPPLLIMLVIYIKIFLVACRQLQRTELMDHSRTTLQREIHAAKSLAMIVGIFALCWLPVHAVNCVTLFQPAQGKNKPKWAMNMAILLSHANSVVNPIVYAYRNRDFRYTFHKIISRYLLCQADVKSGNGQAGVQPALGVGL

Adenosine receptor A2a [6] = target: T4, Adenosine receptor A2a (Homo sapiens, UniProt P29274); assay: Displacement of [3H]-SCH- 58261 from human adenosine A2A receptor expressed in CHO cells; range 65-92; type: cell-based
T4 sequence (P29274 whole entry): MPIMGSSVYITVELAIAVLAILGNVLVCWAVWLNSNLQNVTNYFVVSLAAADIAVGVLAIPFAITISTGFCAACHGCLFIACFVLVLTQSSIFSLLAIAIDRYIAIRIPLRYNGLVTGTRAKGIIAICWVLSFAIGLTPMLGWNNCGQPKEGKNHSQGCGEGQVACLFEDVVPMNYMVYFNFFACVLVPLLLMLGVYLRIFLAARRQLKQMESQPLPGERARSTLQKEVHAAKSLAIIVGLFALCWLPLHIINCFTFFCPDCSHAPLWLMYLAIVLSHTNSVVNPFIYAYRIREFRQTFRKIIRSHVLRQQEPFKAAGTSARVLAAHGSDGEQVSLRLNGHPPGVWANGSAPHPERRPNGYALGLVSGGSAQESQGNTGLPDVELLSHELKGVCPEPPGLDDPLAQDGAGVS
Outline: (§1)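 Membranes from CHO cells stably expressing human A2A receptor, grown in DMEM/F12 without nucleosides, resuspended in 50 mM Tris HCl, 10 mM MgCl2, pH 7.4; 50 μg protein/assay. Competition with [3H]SCH 58261 at 6–8 or more compound concentrations, 60 min at 25 °C; nonspecific binding with 50 μM NECA. Filtration on GF/B filters, scintillation counting; n=3-6.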

Adenosine receptor A2b [7] = target: T3, Adenosine receptor A2b; assay: Displacement of [3H]DPCPX from Adenosine A2b receptor expressed in […]; range 260-352; type: cell-based
Adenosine receptor A3 [8] = target: T1, Adenosine receptor A3; assay: Displacement of [3H]MRE3008-F20 from human adenosine A3 receptor expressed in CHO cells; range 0.27-0.34; type: cell-based
Adenosine receptor A1 [9] = target: T5, Adenosine receptor A1 (Homo sapiens, UniProt P30542); assay: Displacement of [3H]DPCPX from human adenosine A1 receptor expressed in CHO cells; range 269-326; type: cell-based
T5 sequence (P30542 whole entry): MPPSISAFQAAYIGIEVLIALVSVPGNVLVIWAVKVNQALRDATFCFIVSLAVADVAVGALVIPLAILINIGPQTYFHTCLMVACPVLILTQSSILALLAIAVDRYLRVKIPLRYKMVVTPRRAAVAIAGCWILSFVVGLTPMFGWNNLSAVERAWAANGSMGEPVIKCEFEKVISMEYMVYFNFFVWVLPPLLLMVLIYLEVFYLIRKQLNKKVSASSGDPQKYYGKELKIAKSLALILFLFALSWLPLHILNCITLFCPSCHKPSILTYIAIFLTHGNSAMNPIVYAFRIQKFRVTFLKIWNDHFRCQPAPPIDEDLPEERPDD

Adenosine receptor A3 [10] = target: T1, Adenosine receptor A3; assay: Inhibition of cAMP accumulation in CHO cells expressing human adenosine A3 receptor; range 2.9-6.0; type: functional, cell-based
[11] = target: T2, Adenosine receptor A3 (Homo sapiens); settings: CHO, 1 uM
Adenosine receptor A2a [12] = target: T4, Adenosine receptor A2a; assay: Displacement of [3H]-SCH- 58261 from human adenosine A2A receptor expressed in CHO cells; range 730-1100; type: cell-based
Adenosine receptor A1 [13] = target: T5, Adenosine receptor A1; assay: Displacement of [3H]DPCPX from human adenosine A1 receptor expressed in CHO cells; range 267-453; type: cell-based
Adenosine receptor A3 [14] = target: T1, Adenosine receptor A3; assay: Displacement of [3H]MRE3008-F20 from human adenosine A3 receptor expressed in CHO cells; range 3228-3614; type: cell-based
Adenosine receptor A2b [15] = target: T3, Adenosine receptor A2b; assay: Displacement of [3H]DPCPX from Adenosine A2b receptor expressed in HEK-293 cells; range 3828-4817
Adenosine receptor A2a [16] = target: T4, Adenosine receptor A2a; assay: Displacement of [3H]-SCH- 58261 from human adenosine A2A receptor expressed in CHO cells; range 47-78; type: cell-based; outline: as §1
Adenosine receptor A2b [17] = target: T3, Adenosine receptor A2b; assay: Displacement of [3H]DPCPX from Adenosine A2b receptor expressed in CHO cells; range 45-64; type: cell-based; settings: in the assay text read “HEK-293 cells” for “CHO cells”
Outline: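 Human recombinant A2B receptor was expressed in HEK-293 cell membranes (20 μg protein). Incubated with 40 nM [3H]DPCPX in 50 mM Tris HCl, 10 mM MgCl2, 1 mM EDTA, 0.1 mM benzamidine, pH 7.4, with 2 IU/mL adenosine deaminase, at least 6–8 test concentrations, 60 min, 25 °C. Nonspecific binding was taken with 100 μM NECA; n=3-6.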

Adenosine receptor A1 [18] = target: T5, Adenosine receptor A1; assay: Displacement of [3H]DPCPX from human adenosine A1 receptor expressed in CHO cells; range 149-204; type: cell-based
Adenosine receptor A3 [19] = target: T1, Adenosine receptor A3; assay: Displacement of [3H]MRE3008-F20 from human adenosine A3 receptor expressed in CHO cells; range 23-40; type: cell-based
[20] = target: T2, Adenosine receptor A3 (Homo sapiens); settings: CHO, 1 uM; remark: listed apart in the source
Adenosine receptor A2a [21] = target: T4, Adenosine receptor A2a; assay: Displacement of [3H]-SCH- 58261 from human adenosine A2A receptor expressed in CHO cells; range 880-1160; type: cell-based; outline: as §1
Adenosine receptor A2b [22] = target: T3, Adenosine receptor A2b; assay: Displacement of [3H]-DPCPX from Adenosine A2b receptor expressed in […]; range 719-895; type: cell-based
Adenosine receptor A3 [23] = target: T1, Adenosine receptor A3; assay: Displacement of [3H]MRE3008-F20 from human adenosine A3 receptor expressed in CHO cells; range 33-48; type: cell-based
Adenosine receptor A2b [24] = target: T3, Adenosine receptor A2b; assay: Displacement of [3H]DPCPX from Adenosine A2b receptor expressed in […]; range 157-268; type: cell-based
Adenosine receptor A2a [25] = target: T4, Adenosine receptor A2a; assay: Displacement of [3H]-SCH- 58261 from human adenosine A2A receptor expressed in CHO cells; range 1024-1396; type: cell-based
Adenosine receptor A1 [26] = target: T5, Adenosine receptor A1; assay: Displacement of [3H]DPCPX from human adenosine A1 receptor expressed in CHO cells; range 323-378; type: cell-based
Adenosine receptor A3 [27] = target: T1, Adenosine receptor A3; assay: Inhibition of cAMP accumulation in CHO cells expressing human adenosine A3 receptor; range 2.8-8.1; type: functional, cell-based
[28] = target: T2, Adenosine receptor A3 (Homo sapiens); settings: CHO, 1 uM; remark: listed apart in the source
Adenosine receptor A3 [29] = target: T1, Adenosine receptor A3; assay: biochemical

Compound: CCCCn1cc2c(nc(NC(=O)Nc3ccc(OC)cc3)n3nc(-c4ccco4)nc23)n1
Ki (Adenosine receptor A2a [6]): 80 nM | Ki (Adenosine receptor A2b [7]): 303 nM | Ki (Adenosine receptor A3 [8]): 0.32 nM | Ki (Adenosine receptor A1 [9]): 296 nM | IC50 (Adenosine receptor A3 [10]): 4.1 nM | Ratio [2]: 925 | Ratio [3]: 946 | inhibition [11]: 93%

Compound: COc1ccc(NC(=O)Nc2nc3nn(CCC(C)C)cc3c3nc(-c4ccco4)nn23)cc1
Ki (Adenosine receptor A2a [16]): 65 nM | Ki (Adenosine receptor A2b [17]): 54 nM | Ki (Adenosine receptor A1 [18]): 175 nM | Ki (Adenosine receptor A3 [19]): 30 nM | Ratio [2]: 5.8 | Ratio [3]: 1.8 | inhibition [20]: 48%

Compound: COc1ccc(NC(=O)Nc2nc3nn(CCCc4ccccc4)cc3c3nc(-c4ccco4)nn23)cc1
Ki (Adenosine receptor A2a [21]): 1010 nM | Ki (Adenosine receptor A2b [22]): 802 nM | Ki (Adenosine receptor A3 [23]): 40 nM | Ratio [2]: 6.27 | Ratio [3]: 20 | inhibition [4]: 49%

Compound: Cn1cc2c(nc(NC(=O)Nc3cccc(Cl)c3)n3nc(-c4ccco4)nc23)n1
Ki (Adenosine receptor A2b [24]): 205 nM | Ki (Adenosine receptor A2a [25]): 1200 nM | Ki (Adenosine receptor A1 [26]): 350 nM | IC50 (Adenosine receptor A3 [27]): 4.8 nM | Ratio [2]: 875 | Ratio [3]: 512 | inhibition [28]: 92% | Ki (Adenosine receptor A3 [29]): 0.4 nM

More lines, now with the values ahead:

Ki (Adenosine receptor A3 [1]): 8 nM | Ratio [2]: 6.3 | Ratio [3]: 11.2 | inhibition [4]: 58% | Ki (Adenosine receptor A2b [5]): 90 nM
Compound: O=C(Nc1cccc(Cl)c1)Nc1nc2nn(CCc3ccccc3)cc2c2nc(-c3ccco3)nn12

Ki (Adenosine receptor A2a [12]): 896 nM | Ki (Adenosine receptor A1 [13]): 348 nM | Ki (Adenosine receptor A3 [14]): 3420 nM | Ratio [2]: 0.1 | Ratio [3]: 1.26 | inhibition [4]: 4% | Ki (Adenosine receptor A2b [15]): 4290 nM
Compound: Nc1nc2nn(CCc3cccc4ccccc34)cc2c2nc(-c3ccco3)nn12
